In PubChem BioAssay:
The other results are listed elsewhere or left out. Unmarked numbers belong to inactive results. The source made the active and inactive calls.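 Rule for the calls: active = mean inhibition across replicates above the hit cutoff set in the primary screen (cut at about 30% in these data); inactive = the rest.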

These molecules were tested against (Lyso)-N-acylphosphatidylethanolamine lipase (Mus musculus) (UniProt Q8VD66) (assay: ABHD4 inhibitors, retest, confirmation, biochemical, fluorescence polarization, mouse (AID 720658;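 note: 0% = wild-type ABHD4 with DMSO and 100% = catalytically dead S159A mutant with DMSO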)). Conditions: purified mABHD4, FP-Rh probe fluorescence polarization; at 8.92 µM; stronger effect = higher value.
Outline: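 material = wild-type mouse ABHD4 | signal = fluorescence polarization, excitation 525 nm, emission 598 nm | times = 45 min compound pretreatment plus 60 min FP-Rh labeling, 25 °C | also added = Rhodamine-tagged fluorophosphonate probe FP-Rh | read-out = percent inhibition scaled between wild-type DMSO and S159A mutant wells | medium = HEPES-saline buffer with 0.01% Pluronic F-127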

Chain of (Lyso)-N-acylphosphatidylethanolamine lipase (Mus musculus) (Q8VD66 whole entry, looked up): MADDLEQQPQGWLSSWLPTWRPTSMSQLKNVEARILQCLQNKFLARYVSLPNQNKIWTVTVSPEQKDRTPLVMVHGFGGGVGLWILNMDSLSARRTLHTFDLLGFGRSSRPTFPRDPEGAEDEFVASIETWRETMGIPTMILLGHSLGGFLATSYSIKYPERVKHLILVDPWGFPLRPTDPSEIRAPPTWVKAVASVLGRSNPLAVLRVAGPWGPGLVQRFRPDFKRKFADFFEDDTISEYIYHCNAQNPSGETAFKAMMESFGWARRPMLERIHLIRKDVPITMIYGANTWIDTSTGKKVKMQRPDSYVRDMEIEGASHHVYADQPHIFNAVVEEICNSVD

Row | Compound | inhibition
1 | Nc1[nH]c(C(=O)c2ccc(Br)cc2)c(-c2ccc3c(c2)OCO3)c1C(=O)NCCc1c[nH]c2ccccc12 | 36.9% (active)
2 | C/C(=N\NC(=O)c1ccc(C)cc1)C1C(=O)c2ccccc2C1=O | 35.3% (active)
3 | O=C(COC(=O)c1ccc(O)cc1O)c1ccc2c(c1)OCCO2 | 40.2% (active)
4 | Cc1cccc(N2CCN(Cc3nc(C4CC4)no3)CC2)n1 | -2.12%
5 | CCOC(=O)[C@H]1Nc2ccc(Cl)cc2[C@@H]2[C@H]1C1CC(c3ccccc31)N2C(=O)OCc1ccccc1 (some centres undefined) | 42% (active)
6 | CC(C)COC(=O)n1c(=O)oc2ccc(S(=O)(=O)N3CCCCC3)cc21 | 49.4% (active)
7 | NNc1nc2c(Cl)cccc2s1 | 24%
8 | CCC(CO)Oc1cc(NC(=O)c2cccc(F)c2)c2ncn(C(C)C)c2c1 (centres undefined) | 1.62%
9 | c1ccc2sc(NN=C3CCCC3)nc2c1 | -1.86%
10 | COc1cc(C(=O)Nn2c(O)c(C3=c4ccccc4=NC3=O)sc2=S)ccc1O | 77.4% (active)
11 | CCOC(=O)Cn1c2c(n(-c3ccc(F)cc3)c1=O)C=C(c1ccccc1)[C@@H](C)C(C(=O)N(C)C1CCCCC1)=C2 | 29.3%
12 | NC(N)=N/N=C/c1ccc(OCc2ccc(Cl)cc2Cl)cc1 | 46.2% (active)
13 | CC(C)c1ccc(CC(=O)N2CCC2(C)C(=O)NS(=O)(=O)c2ccc(C(C)(C)C)cc2)cc1 (centres undefined) | 68.5% (active)
14 | O=C(O)c1ccccc1/C=N/Nc1ccc(S(=O)(=O)Nc2ccc(Cl)cc2)cc1[N+](=O)[O-] | 50.4% (active)
15 | CC1CCN(c2ccc(C(=O)O)cc2NS(=O)(=O)c2ccc(Br)s2)CC1 | 47.5% (active)
16 | COC(=O)c1oc2ccc(Br)cc2c1NC(C)=O | -0.79%
17 | Cc1ccc(NC(=O)Cc2nc(COC(=O)C(C)NS(=O)(=O)c3ccc(C)cc3)cs2)cc1 (centres undefined) | 7.11%
18 | OCCNc1nc(Nc2ccc(Cl)c(Cl)c2)nc2ccccc12 | 40.4% (active)
19 | Cc1cccc(-n2cnc(C(=O)NNC(=S)Nc3ccccc3)c2)n1 | 57.2% (active)
20 | O=C(O)c1ccc(N/N=C/c2cn(-c3ccccc3)nc2-c2cccs2)cc1 | 57.4% (active)
21 | CCOc1ccc2nc(Nc3nc4ccc(NC(C)=O)cc4s3)sc2c1 | 30.9% (active)
22 | CCCCCCSc1ccc(-c2nc3ccc(Cl)cn3c2NCc2ccccc2)cc1 | 5.45%
23 | Oc1ccc(/C=N/Nc2ccc(C(F)(F)F)cn2)cc1O | 34% (active)
24 | CCOC(=O)C1=C(C)N=C2c3ccccc3C(=O)C2C1c1ccc(Br)cc1 (centres undefined) | 44.8% (active)
25 | O=[N+]([O-])c1cc(Br)c(O)c(/C=N/Nc2nc3ccccc3s2)c1 | 69.5% (active)
26 | CC/C(=C(/c1ccccc1)c1ccc(OCC[N+](C)(C)C)cc1)c1ccccc1 | 36.6% (active)
27 | CC(C)(C)C(=O)OCc1nc(-c2ccc(O)c(O)c2)cs1 | 28.1%
28 | CCN1C(=O)/C(=C2/Sc3ccccc3N2CCCS(=O)(=O)O)SC1=S | 24.3%
29 | COc1cc(/C=C2/C(=O)NN(c3cccc(Cl)c3)C2=O)cc(Br)c1O | 38.8% (active)
